Experimental data from article PMC10926215 (The Journal of Biological Chemistry, 2024).
Blank lines part the entries; values can stand above or below the compound they belong to. Square brackets hold non-standard residues; d marks the D form. Peptide text beside a SMILES is read from it. pS = N[C@@H](COP(=O)(O)O)C(=O)O

Assays:
[1] = tested on: PDE8A–14-3-3ζ interaction; test: Co-immunoprecipitation of PDE8A with HA-14-3-3ζ in treated HEK293T cells; format: cell-based, human; settings: for change of PDE8A–14-3-3ζ interaction, PKC activator/inhibitor: 1 μM, Fig. 3B
PDE8A = settings: background statement; ref not stated; cited from earlier work
14-3-3ζ protein = target: T1, 14-3-3ζ protein (Homo sapiens, UniProt P63104); test: 31P NMR titration of KA14P with 14-3-3ζ protein; format: binding
T1 sequence (P63104 1-245): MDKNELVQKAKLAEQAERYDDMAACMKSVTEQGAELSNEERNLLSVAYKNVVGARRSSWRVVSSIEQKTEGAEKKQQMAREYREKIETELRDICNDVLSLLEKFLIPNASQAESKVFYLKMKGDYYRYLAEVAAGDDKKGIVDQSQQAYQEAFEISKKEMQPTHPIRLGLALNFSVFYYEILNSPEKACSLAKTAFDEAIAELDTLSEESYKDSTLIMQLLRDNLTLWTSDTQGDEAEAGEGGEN
Method in brief: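 Human 14-3-3ζ expressed from pQE30 in E. coli M15 (0.5 mM IPTG, 3 h, 37 °C), Ni-NTA purified, and stored in 10 mM phosphate pH 6.1 with 50 mM NaCl. Peptide held at 500 μM. Spectra taken with 512 scans, 16 dummy scans and a 10 s recycle delay. A 20 Hz exponential line broadening was applied before Fourier transformation.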

[2] = tested on: DN-PDE8A (D726A)–14-3-3ζ interaction; test: Co-immunoprecipitation of DN-PDE8A with HA-14-3-3ζ in treated HEK293T cells; format: cell-based, human; settings: forskolin 100 μM, 15 min; Fig. 3D
[3] = tested on: D726A PDE8A mutant (DN-PDE8A); settings: cited from earlier work
14-3-3ζ = 14-3-3ζ (UniProt P63104); test: co-IP, anti-HA IP, Myc/FLAG blot; settings: reference: wild type PDE8A; sites S359
[4] = target: KA14P (phosphorylated PDE8A peptide) (human); test: NMR titration

Compound: CN(C)CCCn1cc(C2=C(c3c[nH]c4ccccc34)C(=O)NC2=O)c2ccccc21 [GX109203X]
change of PDE8A–14-3-3ζ interaction, PKC activator/inhibitor ([1]; 15 min): no change of interaction

Compound: O=S(=O)(NCCNC/C=C/c1ccc(Br)cc1)c1cccc2cnccc12 [H89]
association of PDE8A and 14-3-3ζ, PKA inhibitor ([1]; 100 μM, 15 min pretreatment, then forskolin 100 μM, 15 min, anti-HA IP, Fig. 3A): association decreased

Compound: CC(C)Cn1c(=O)n(C)c(=O)c2[nH]cnc21 [IBMX, 3-isobutyl-1-methylxanthine]
sensitivity of PDE8A to inhibitor (PDE8A): insensitive

Compound: CC(C)C[C@H](NC(=O)[C@H](COP(=O)(O)O)NC(=O)CNC(=O)[C@H](CCCCN)NC(=O)[C@H](CCCNC(=N)N)NC(=O)[C@H](CCCNC(=N)N)NC(=O)[C@H](CC(=O)O)NC(=O)[C@@H](N)CCCCN)C(=O)N[C@@H](CC(=O)O)C(=O)N[C@H](C(=O)N[C@@H](CCCCN)C(=O)N[C@@H](C)C(=O)N[C@H](C(=O)N[C@@H](C)C(=O)O)C(C)C)C(C)C [KA14P] (H-KDRRKG[pS]LDVKAVA-OH)
Kd (14-3-3ζ protein): 11.3 ± 0.18 µM

Compound: CCCCCCCCCCCCCC(=O)O[C@@H]1[C@@H](C)[C@@]2(O)[C@@H](C=C(CO)C[C@]3(O)C(=O)C(C)=C[C@@H]23)[C@@H]2C(C)(C)[C@]12OC(C)=O [PMA, phorbol 12-myristate 13-acetate]
change of PDE8A–14-3-3ζ interaction, PKC activator/inhibitor ([1]; 15 min): no change of interaction

Compound: C=C[C@@]1(C)CC(=O)[C@]2(O)[C@@]3(C)[C@@H](O)CCC(C)(C)[C@@H]3[C@H](O)[C@H](OC(C)=O)[C@@]2(C)O1 [forskolin]
association of PDE8A and 14-3-3ζ, PKA activator ([1]; 100 μM, 15 min, serum-free, anti-HA IP, at least three repeats, Fig. 3A): increased association
interaction of DN-PDE8A with 14-3-3ζ [2]: increased further
phosphorylation of DN-PDE8A by PKA following treatment [3]: rapidly phosphorylated

Compound: COc1ccc(Cl)c(Nc2nc3ccccc3nc2NS(=O)(=O)c2cccc(NC(=O)C(C)(C)N)c2)c1 [pilaralisib]
PDE8A–14-3-3ζ interaction, inhibitor of PI3K ([1]; 100 μM, 30 min, Fig. 3C): remained unchanged

binding against the reference (14-3-3ζ): lost
Compound: PDE8A (phosphodiesterase 8A) (from UniProt O60658) S359A

Compound: insulin: human insulin; activator of PI3K
PDE8A–14-3-3ζ interaction, activator of PI3K ([1]; 200 μM, 30 min, Fig. 3C): remained unchanged

Kd [4]: 11.3 µM
Compound: purified recombinant 14-3-3ζ (from UniProt P63104 1-245) (natural protein)
